From ChEMBL document CHEMBL4732139, “Novel N-Methylated Cyclodepsipeptide Prodrugs for Targeted Cancer Therapy” (J Med Chem, 2021) come the findings set out here.

The source made the active and inactive calls. The rule behind the calls is not given here. Where a SMILES comes first, the peptide text is derived from it. Bridges are numbered along the chain shown (N, C = ends). [ ]: non-standard residue; d: D form. The star is where a group is joined. NMe2Val = CC(C)[C@@H](C(=O)*)N(C)C; NMeI = CC[C@H](C)[C@H](NC)C(=O)O; NMeT = CN[C@H](C(=O)O)[C@@H](C)O; NMeL = CN[C@@H](CC(C)C)C(=O)O; dHiv = CC(C)[C@@H](O)C(=O)O; NMeA = CN[C@@H](C)C(=O)O; dNMeA = CN[C@H](C)C(=O)O

Data set [1] can be described thus: Drug metabolism in PBS at 37 degC assessed as metabolite-1a formation at 50 uM in presence of DTT after 30 mins by RP-HPLC analysis. A digest of the protocol:
(§1)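 50 μM conjugate (from 2 mM DMSO stock) in 10% DMSO/PBS with 150 μM DTT (final) at 37 °C. Aliquots taken at 30, 60 and 90 min for RP-HPLC: C18, 10−100% CH₃CN over 20 min in 0.1% TFA water, 0.5 mL/min, detection at 220 and 254 nm. Three repeats.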

The nature of data set [2]: Toxicity in Balb/c mouse assessed as induction of weight loss at 5 mg/kg, iv dosed every 2 days for total 10 times and measured on day 21. The following applies: in vivo, 504 h, time 21 day. The format is organism-based. A digest of the protocol:
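Six-week male Balb/c nude mice, n = 3 per group, given various doses by i.v. injection every 2 days. Body weight monitored.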

In data set [3] the test system is A549. The data set can be described thus: Cytotoxicity in human A549 cells assessed as reduction in cell viability incubated for 48 hrs in absence of GSH-OEt by CCK8 assay. The format is functional, cell-based. The settings on record: A549, 48 h. A digest of the protocol: (§2)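 Cells grown in high-glucose DMEM with 10% FBS and penicillin/streptomycin at 37 °C, 5% CO₂. 3000−4000 cells/well seeded and preincubated overnight. Treated with a concentration gradient in quadruplicate for 48 h. Medium then replaced with 10% CCK-8 in fresh medium for 1 h at 37 °C, A450 read. IC50 from log(inhibitor)-response fit, mean SD of three independent experiments.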

The subject of data set [4] is BT-549. The data set can be described thus: Cytotoxicity in human BT-549 cells assessed as reduction in cell viability incubated for 48 hrs in absence of GSH-OEt by CCK8 assay. The format is functional, cell-based. The settings on record: BT-549, 48 h. In a few lines:
as §2

Data set [5] in a line: Toxicity in Balb/c mouse xenografted with human A549 cells assessed as induction of side effect at 5 mg/kg, iv dosed every 2 days for total 10 times and measured on day 21. The settings on record: in vivo. The class given is organism-based. A digest of the protocol: (§3)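 Six-week male Balb/c nude mice; 1 × 10⁷ A549 cells washed in cold PBS, suspended in serum-free high-glucose DMEM, injected s.c. in right flank. At ~50 mm³ (L × W × 1/2 W), randomized into two groups, n = 7 each. 5 mg/kg in 10% DMSO/PBS (1 mg/mL) given i.v. via tail vein every 2 days ×10. Vehicle control 10% DMSO/PBS. Tumor size and body weight measured before each injection. Tumors excised and weighed at end.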
For orientation: A xenograft is tissue or cells of one species grown in another, often human tumour cells in immunodeficient mice.

A short description of data set [6]: Toxicity in Balb/c mouse xenografted with human A549 cells assessed as induction of weight loss at 5 mg/kg, iv dosed every 2 days for total 10 times and measured on day 21. The class given is organism-based. The following applies: in vivo, 504 h, time 21 day. In a few lines: as §3
For data set [7], the system named is BT-549. Description: Cytotoxicity in human BT-549 cells assessed as reduction in cell viability incubated for 72 hrs by CCK8 assay. The class given is functional, cell-based. In a few lines: (§4)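 CCK-8 viability assay with a 72 h treatment. Cells seeded at 3000−4000/well and preincubated overnight. Concentration gradient applied in quadruplicate. Then 10% CCK-8 for 1 h at 37 °C and A450 read. IC50 by log(inhibitor)-response fitting.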
A general note: Tetrazolium dyes change colour on reduction, which living cells bring about.

Data set [8] deals with A549. Description: Antitumor activity against human A549 cells xenografted in Balb/c mouse assessed as reduction in tumor size at 5 mg/kg, iv dosed every 2 days for total 10 times and measured on day 21. The class given is functional, organism-based. The settings on record: time 21.0 day. In a few lines: as §3
Data set [9] deals with A549. The data set can be described thus: Cytotoxicity in human A549 cells assessed as reduction in cell viability incubated for 72 hrs by CCK8 assay. The format is functional, cell-based. A digest of the protocol: as §4
Data set [10] in a line: Drug metabolism in PBS at 37 degC assessed as metabolite-1a formation at 50 uM in presence of DTT after 30 to 90 mins by RP-HPLC analysis. The following applies: time 30-90 min. In a few lines: as §1
Data set [11] can be described thus: Drug metabolism in PBS at 37 degC assessed as parent compound disappearance at 50 uM in presence of DTT after 90 mins by RP-HPLC analysis. A digest of the protocol:
as §1

For data set [12], the system named is A549. Description: Antitumor activity against human A549 cells xenografted in Balb/c mouse assessed as reduction in tumor mass at 5 mg/kg, iv dosed every 2 days for total 10 times and measured on day 21 relative to untreated control. The format is functional. The settings on record: time 21 day. In a few lines:
as §3

The test system of data set [13] is A549. The data set can be described thus: Cytotoxicity in human A549 cells assessed as reduction in cell viability incubated for 48 hrs in presence of GSH-OEt by CCK8 assay. The class given is functional, cell-based. The settings on record: A549, 48 h. A digest of the protocol: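 A549 cells preincubated 2 h with 1 mM GSH-OEt, then exposed to compound for 48 h. Viability by CCK-8. Remaining steps: overnight-seeded cells (3000−4000/well), quadruplicate wells, 10% CCK-8 for 1 h at 37 °C, A450. IC50 by log(inhibitor)-response fit, mean of triplicate.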

Data set [14] is described as follows: Stability in PBS at 37 degC assessed as parent intact compound remaining level at 50 uM after 24 hrs by RP-HPLC analysis. The settings on record: read-out: Stabilty. The class given is physicochemical. In a few lines: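 50 μM compound in 10% DMSO/PBS without DTT or cathepsin B at 37 °C. Sampled at 0, 4, 8, 12 and 24 h and analyzed by RP-HPLC (C18, 10−100% CH₃CN/0.1% TFA over 20 min). Three repeats.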

In data set [15] the test system is A549. The data set can be described thus: Antitumor activity against human A549 cells xenografted in Balb/c mouse assessed as reduction in tumor growth at 5 mg/kg, iv dosed every 2 days for total 10 times and measured on day 21. The format is functional, organism-based. The following applies: time 21.0 day. In a few lines: as §3
Data set [16] has as its system BT-549. The data set can be described thus: Cytotoxicity in human BT-549 cells assessed as reduction in cell viability incubated for 48 hrs by CCK8 assay. The format is functional, cell-based. A digest of the protocol:
as §2

In data set [17] the test system is A549. Description: Cytotoxicity in human A549 cells assessed as reduction in cell viability incubated for 48 hrs by CCK8 assay. The class given is functional, cell-based. In a few lines:
as §2

The nature of data set [18]: Toxicity in Balb/c mouse assessed as induction of weight loss at 1 mg/kg, iv dosed every 2 days and measured on day 3. The format is organism-based. The settings on record: in vivo, 72 h, time 3 day. A digest of the protocol:
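In vivo tolerability in six-week-old male Balb/c nude mice (n = 3 per group). Compounds were given intravenously every 2 days at various dosages, and body weight was followed over time.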

For `CC[C@H](C)[C@H]1C(=O)N[C@@H](C)C(=O)N(C)[C@@H](CC(C)C)C(=O)N[C@@H](Cc2ccc(OC)cc2)C(=O)N(C)[C@H](C)C(=O)O[C@H](C)[C@H](N(C)C(=O)[C@H](CC(C)C)N(C)C(=O)[C@H](C)N(C)C(=O)[C@H](OC(=O)[C@H](C(C)C)[N+](C)(C)Cc2ccc(NC(=O)OCCSSCCn3cc(CCC(=O)NCCCC[C@@H]4NC(=O)[C@@H](Cc5ccc(O)cc5)NC(=O)[C@H](CC(=O)O)NC(=O)CNC(=O)[C@H](CCCNC(=N)N)NC4=O)nn3)cc2)C(C)C)C(=O)N(C)[C@@H](C)C(=O)N1C.O=C([O-])C(F)(F)F`, the results for the Drug metabolism result in data set [1], in data set [10] and in data set [11] were “Metabolite detected”, “Metabolite detected” and 100%, respectively. In addition, the Activity result in [2], in data set [5] and in data set [6] was “Non-Toxic” throughout. Further, the IC50 (in general, the midpoint of a concentration-inhibition curve) in [3] worked out at 262 nM; in data set [4] it was 311 nM; in [13], 20.6 nM. The outcome in [7], in data set [8], in [9] and in data set [15] was Active. The “fold change (FC)” value in data set [12] came to 4. Also, the remaining at 24 h, 50 µM in data set [14] was greater than 90%.

For `C#CCCC(=O)NCCCC[C@@H]1NC(=O)[C@@H](Cc2ccc(O)cc2)NC(=O)[C@H](CC(=O)O)NC(=O)CNC(=O)[C@H](CCCNC(=N)N)NC1=O`, the IC50 entry in data set [16] (bt-549) and in data set [17] (a549) was “Not Active” each time. Also, the result in data set [7] and in data set [9] was inactive.

As to `CC[C@H](C)[C@H]1C(=O)N[C@@H](C)C(=O)N(C)[C@@H](CC(C)C)C(=O)N[C@@H](Cc2ccc(OC)cc2)C(=O)N(C)[C@H](C)C(=O)O[C@H](C)[C@H](N(C)C(=O)[C@H](CC(C)C)N(C)C(=O)[C@H](C)N(C)C(=O)[C@H](OC(=O)[C@H](C(C)C)N(C)C)C(C)C)C(=O)N(C)[C@@H](C)C(=O)N1C` (NMe2Val-[dHiv][NMeA][NMeL][NMeT][NMeA][NMeI]A[NMeL]Y(Me)[dNMeA]; ester 4-C), the IC50 was determined as 18 nM in data set [16] (Homo sapiens, BT-549, 48 h, read-out: IC50) and 19.1 nM in data set [17] (Homo sapiens, A549, 48 h, read-out: IC50). Besides, the result in data set [7] and in data set [9] was Active. Also, the Activity entry in data set [18] is “Toxic”.
